Laboratory results as given in ChEMBL document CHEMBL5331144, “Design, Synthesis, and Biological Evaluation of 2-Hydroxy-4-phenylthiophene-3-carbonitrile as PD-L1 Antagonist and Its Comparison to Available Small Molecular PD-L1 Inhibitors” (J Med Chem, 2023).
Active and inactive are the calls of the source. The rule behind the calls is not given here.

Tests used:
[1] = molecular target: Programmed cell death protein 1/Programmed cell death 1 ligand 1 (Homo sapiens) (UniProt Q15116+Q9NZQ7); test: Inhibition of human PD-1/PD-L1 interaction assessed as induction of PD-L1 dimerization at 1:1 molar ratio by 1H-15N HMQC NMR analysis; type: protein-complex assay
Summary of the method: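 Recombinant human PD-L1 (residues 18–134), expressed in E. coli BL21(DE3), refolded and purified by SEC in PBS pH 7.4. 1D and 2D NMR spectra recorded for apo protein and with ligand at 1:1 molar ratio.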

Jurkat = test: Cytotoxicity against human Jurkat T cells overexpressing PD-1 with luciferase reporter under the control of NFAT promoter at higher concentration incubated for 48 hrs by redox dye mix based analysis; type: toxicity, cell-based
Summary of the method: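 Jurkat PD-1 effector cells (PD-1 overexpressing, luciferase reporter under NFAT promoter), 5000 cells/well, grown in RPMI 1640 with 10% FBS and 2 mM L-glutamine. Exposed 48 h to increasing compound concentrations, with DMSO held constant; DMSO alone as control. Values are mean ± SD of at least three independent experiments.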

[2] = Ex vivo drug localization in peripheral part of formalin fixed paraffin embedded tumor of human NCI-H358 cells expressing PD-L1 by immunohistochemistry staining based analysis; type: ADME, tissue-based, Neoplasm
Summary of the method: (§1)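 FFPE xenograft tumours (ES2 or H358, PD-L1+/– knockout pairs) cut to 4 μm, deparaffinized at 60 °C with xylene, rehydrated, citrate pH 6.0 heat retrieval. Autoradiography: 30 min incubation with freshly formulated 18F-tracer at 0.2 MBq/mL, washed with cold PBS and water, dried, phosphor-plate exposure and quantification. Adjacent sections stained by IHC with anti-PD-L1 (5 μg/mL, clone 28-8, 60 min), DAB, hematoxylin counterstain.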

[3] = Ex vivo biodistribution in snap-frozen human tonsils overexpressing PD-L1 by autoradiography; type: ADME, Tonsil
Summary of the method: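 Snap-frozen human tonsil sections, 10 min cold acetone, then 30 min incubation with freshly formulated 18F-tracer at 0.2 MBq/mL. Washed twice with cold PBS and once with water, dried, exposed to phosphor plates and quantified by phosphor imaging.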

[4] = Ex vivo biodistribution in formalin fixed paraffin embedded tumor of human NCI-H358 cells expressing PD-L1 by immunohistochemistry staining based analysis relative to control; type: ADME, Neoplasm; summary of the method: as §1
[5] = Ex vivo biodistribution in formalin fixed paraffin embedded tumor of human ES2 cells expressing PD-L1 by immunohistochemistry staining based analysis relative to control; type: ADME, Neoplasm; conditions: es-2; summary of the method: as §1

Drug uptake [2] | Drug uptake [3] | Drug uptake [4] [%] | Drug uptake [5] | SMILES | inhibition [1] | Activity (Jurkat)
 |  |  |  | Cc1c(COc2cc(OCc3cccc(C#N)c3)c(CN3C[C@H](O)C[C@@H]3C(=O)O)cc2Cl)cccc1-c1ccc2c(c1)OCCO2 | Active | Toxic
 |  |  |  | Cc1c(COc2cc(OCc3cccc(C#N)c3)c(CN3C[C@@H](F)C[C@@H]3C(=O)O)cc2Cl)cccc1-c1ccc2c(c1)OCCO2 |  | Toxic
Active | Active | 40 |  | Cc1c(COc2cc(OCc3cccc(C#N)c3)c(CN3C[C@@H]([18F])C[C@@H]3C(=O)O)cc2Cl)cccc1-c1ccc2c(c1)OCCO2 |  | 
 |  |  |  | N#Cc1c(-c2ccc(F)cc2)csc1OCc1ccc(CN)cc1 | Active | Toxic
Active | Active | 40 | Not Active | N#Cc1c(-c2ccc([18F])cc2)csc1OCc1ccc(CN)cc1 |  | 
